Key:
[1] = system: PC-3; assay: Antiproliferative activity against human PC3 cells after 3 days by WST-1 assay; assay type: functional, cell-based; conditions: PC-3, 72 h
Outline: (§1)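 Cells from ATCC; PC-3 and LNCaP grown in RPMI-1640 and DU145 in EMEM, each with 10% FBS and 1% penicillin/streptomycin, 37 °C, 5% CO2. Seeded 3,200 cells/well and exposed for 3 days to at least five doses, with DMSO as vehicle control. WST-1 reagent added for 3 h at 37 °C, absorbance read at 430 nm. IC50 taken from a linear inhibition plot; mean ± SD of three independent experiments.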

[2] = system: DU-145; assay: Antiproliferative activity against human DU145 cells after 3 days by WST-1 assay; assay type: functional, cell-based; conditions: DU-145, 72 h; outline: as §1
[3] = system: LNCaP; assay: Antiproliferative activity against human LNCAP cells after 3 days by WST-1 assay; assay type: functional, cell-based; conditions: 72 h; outline: as §1
[4] = system: PWR-1E; assay: Antiproliferative activity against human PWR-1E cells after 3 days by WST-1 assay; assay type: cell-based; conditions: 72 h
Outline: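 PWR-1E benign prostate epithelial cells grown in keratinocyte serum-free medium with bovine pituitary extract and recombinant human EGF. Seeded 3,200 cells/well and treated for 3 days at 37 °C, with DMSO as vehicle control. WST-1 reagent added for 3 h, absorbance read at 430 nm. IC50 from a linear inhibition plot over at least five doses; mean ± SD, n = 3.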

[5] = system: PC-3; assay: Cell cycle arrest in human PC3 cells assessed as accumulation at G0/G1 phase at 10 uM after 16 hrs by propidium iodide staining-based flow cytometry (reference value: 34.1%); assay type: functional
[6] = system: PC-3; assay: Cell cycle arrest in human PC3 cells assessed as accumulation at G0/G1 phase at 20 uM after 16 hrs by propidium iodide staining-based flow cytometry (reference value: 34.1%); assay type: functional
[7] = system: PC-3; assay: Cell cycle arrest in human PC3 cells assessed as accumulation at G0/G1 phase at 10 uM after 24 hrs by propidium iodide staining-based flow cytometry (reference value: 37.5%); assay type: functional
[8] = system: PC-3; assay: Cell cycle arrest in human PC3 cells assessed as accumulation at G0/G1 phase at 20 uM after 24 hrs by propidium iodide staining-based flow cytometry (reference value: 37.5%); assay type: functional
[9] = system: PC-3; assay: Cell cycle arrest in human PC3 cells assessed as accumulation at S phase at 10 uM after 16 hrs by propidium iodide staining-based flow cytometry (reference value: 9.9%); assay type: functional
[10] = system: PC-3; assay: Cell cycle arrest in human PC3 cells assessed as accumulation at S phase at 20 uM after 16 hrs by propidium iodide staining-based flow cytometry (reference value: 9.9%); assay type: functional
[11] = system: PC-3; assay: Cell cycle arrest in human PC3 cells assessed as accumulation at S phase at 10 uM after 24 hrs by propidium iodide staining-based flow cytometry (reference value: 8.0%); assay type: functional
[12] = system: PC-3; assay: Cell cycle arrest in human PC3 cells assessed as accumulation at S phase at 20 uM after 24 hrs by propidium iodide staining-based flow cytometry (reference value: 8.0%); assay type: functional
[13] = system: PC-3; assay: Cell cycle arrest in human PC3 cells assessed as accumulation at G2/M phase at 10 uM after 16 hrs by propidium iodide staining-based flow cytometry (reference value: 32.3%); assay type: functional
[14] = system: PC-3; assay: Cell cycle arrest in human PC3 cells assessed as accumulation at G2/M phase at 20 uM after 16 hrs by propidium iodide staining-based flow cytometry (reference value: 32.3%); assay type: functional
[15] = system: PC-3; assay: Cell cycle arrest in human PC3 cells assessed as accumulation at G2/M phase at 10 uM after 24 hrs by propidium iodide staining-based flow cytometry (reference value: 27.8%); assay type: functional
[16] = system: PC-3; assay: Cell cycle arrest in human PC3 cells assessed as accumulation at G2/M phase at 20 uM after 24 hrs by propidium iodide staining-based flow cytometry (reference value: 27.8%); assay type: functional
[17] = system: PC-3; assay: Induction of apoptosis in human PC3 cells assessed as viable cells at 1 uM after 16 hrs by F2N12S and CYTOX AADvanced double staining-based flow cytometric analysis (reference value: 95%); assay type: functional; conditions: PC-3, 16 h, read-out: Activity
[18] = system: PC-3; assay: Induction of apoptosis in human PC3 cells assessed as apoptotic cells at 1 uM after 16 hrs by F2N12S and CYTOX AADvanced double staining-based flow cytometric analysis (reference value: 2 to 3%); assay type: functional
[19] = system: PC-3; assay: Induction of apoptosis in human PC3 cells assessed as necrotic cells at 1 uM after 16 hrs by F2N12S and CYTOX AADvanced double staining-based flow cytometric analysis (reference value: 2 to 3%); assay type: functional
[20] = system: PC-3; assay: Induction of apoptosis in human PC3 cells assessed as viable cells at 5 uM after 16 hrs by F2N12S and CYTOX AADvanced double staining-based flow cytometric analysis (reference value: 95%); assay type: functional; conditions: PC-3, 16 h, read-out: Activity
[21] = system: PC-3; assay: Induction of apoptosis in human PC3 cells assessed as apoptotic cells at 5 uM after 16 hrs by F2N12S and CYTOX AADvanced double staining-based flow cytometric analysis (reference value: 2 to 3%); assay type: functional
[22] = system: PC-3; assay: Induction of apoptosis in human PC3 cells assessed as necrotic cells at 5 uM after 16 hrs by F2N12S and CYTOX AADvanced double staining-based flow cytometric analysis (reference value: 2 to 3%); assay type: functional
[23] = system: PC-3; assay: Induction of apoptosis in human PC3 cells assessed as viable cells at 10 uM after 16 hrs by F2N12S and CYTOX AADvanced double staining-based flow cytometric analysis (reference value: 95%); assay type: functional; conditions: PC-3, 16 h, read-out: Activity
[24] = system: PC-3; assay: Induction of apoptosis in human PC3 cells assessed as apoptotic cells at 10 uM after 16 hrs by F2N12S and CYTOX AADvanced double staining-based flow cytometric analysis (reference value: 2 to 3%); assay type: functional
[25] = system: PC-3; assay: Induction of apoptosis in human PC3 cells assessed as necrotic cells at 10 uM after 16 hrs by F2N12S and CYTOX AADvanced double staining-based flow cytometric analysis (reference value: 2 to 3%); assay type: functional
[26] = system: PC-3; assay: Induction of apoptosis in human PC3 cells assessed as viable cells at 20 uM after 16 hrs by F2N12S and CYTOX AADvanced double staining-based flow cytometric analysis (reference value: 95%); assay type: functional; conditions: PC-3, 16 h, read-out: Activity
[27] = system: PC-3; assay: Induction of apoptosis in human PC3 cells assessed as apoptotic cells at 20 uM after 16 hrs by F2N12S and CYTOX AADvanced double staining-based flow cytometric analysis (reference value: 2 to 3%); assay type: functional
[28] = system: PC-3; assay: Induction of apoptosis in human PC3 cells assessed as necrotic cells at 20 uM after 16 hrs by F2N12S and CYTOX AADvanced double staining-based flow cytometric analysis (reference value: 2 to 3%); assay type: functional
[29] = system: PC-3; assay: Induction of apoptosis in human PC3 cells assessed as viable cells at 30 uM after 16 hrs by F2N12S and CYTOX AADvanced double staining-based flow cytometric analysis (reference value: 95%); assay type: functional; conditions: PC-3, 16 h, read-out: Activity
[30] = system: PC-3; assay: Induction of apoptosis in human PC3 cells assessed as apoptotic cells at 30 uM after 16 hrs by F2N12S and CYTOX AADvanced double staining-based flow cytometric analysis (reference value: 2 to 3%); assay type: functional
[31] = system: PC-3; assay: Induction of apoptosis in human PC3 cells assessed as necrotic cells at 30 uM after 16 hrs by F2N12S and CYTOX AADvanced double staining-based flow cytometric analysis (reference value: 2 to 3%); assay type: functional
[32] = system: PC-3; assay: Induction of apoptosis in human PC3 cells assessed as viable cells at 50 uM after 16 hrs by F2N12S and CYTOX AADvanced double staining-based flow cytometric analysis (reference value: 95%); assay type: functional; conditions: PC-3, 16 h, read-out: Activity
[33] = system: PC-3; assay: Induction of apoptosis in human PC3 cells assessed as apoptotic cells at 50 uM after 16 hrs by F2N12S and CYTOX AADvanced double staining-based flow cytometric analysis (reference value: 2 to 3%); assay type: functional
[34] = system: PC-3; assay: Induction of apoptosis in human PC3 cells assessed as necrotic cells at 50 uM after 16 hrs by F2N12S and CYTOX AADvanced double staining-based flow cytometric analysis (reference value: 2 to 3%); assay type: functional
[35] = system: PC-3; assay: Induction of apoptosis in human PC3 cells assessed as viable cells at 100 uM after 16 hrs by F2N12S and CYTOX AADvanced double staining-based flow cytometric analysis (reference value: 95%); assay type: functional; conditions: PC-3, 16 h, read-out: Activity
[36] = system: PC-3; assay: Induction of apoptosis in human PC3 cells assessed as apoptotic cells at 100 uM after 16 hrs by F2N12S and CYTOX AADvanced double staining-based flow cytometric analysis (reference value: 2 to 3%); assay type: functional
[37] = system: PC-3; assay: Induction of apoptosis in human PC3 cells assessed as necrotic cells at 100 uM after 16 hrs by F2N12S and CYTOX AADvanced double staining-based flow cytometric analysis (reference value: 2 to 3%); assay type: functional
[38] = system: PC-3; assay: Induction of apoptosis in human PC3 cells assessed as apoptotic cells after 16 hrs by F2N12S and CYTOX AADvanced double staining-based flow cytometric analysis; assay type: functional, cell-based
[39] = Cmax in C57BL/6J mouse prostate at 240 mg/kg, po administered as single dose measured after 6 hrs post administration; assay type: ADME, organism-based, Prostate gland; design: dose 240 mg/kg, route oral

CCOc1c(-c2cc(OC)c(OC)c(OC)c2)oc2ccccc2c1=O
IC50 [1]: 0.9 µM | IC50 [2]: 6.2 µM | IC50 [3]: 5.4 µM | IC50 [4]: 8.05 µM | Activity [5]: 55.7% | Activity [6]: 59% | Activity [7]: 40.8% | Activity [8]: 48.6% | Activity [9]: 7.7% | Activity [10]: 4.6% | Activity [11]: 18.7% | Activity [12]: 11.8% | Activity [13]: 22.2% | Activity [14]: 24.5% | Activity [15]: 19.3% | Activity [16]: 17.9% | viability at 1 µM [17]: 94% | Activity [18]: 3% | Activity [19]: 3% | viability at 5 µM [20]: 95% | Activity [21]: 3% | Activity [22]: 3% | viability at 10 µM [23]: 95% | Activity [24]: 3% | Activity [25]: 3% | viability at 20 µM [26]: 93% | Activity [27]: 5% | Activity [28]: 5% | viability at 30 µM [29]: 94% | Activity [30]: 3% | Activity [31]: 3% | viability at 50 µM [32]: 92% | Activity [33]: 5% | Activity [34]: 5% | viability at 100 µM [35]: 91% | Activity [36]: 6% | Activity [37]: 6%

CCCCCN(CCCCC)CCCOc1c(-c2cc(OC)c(OC)c(OC)c2)oc2ccccc2c1=O
IC50 [1]: 5.8 µM | IC50 [2]: 12.3 µM | IC50 [3]: 5.1 µM | IC50 [4]: 14.8 µM | Activity [5]: 51.3% | Activity [6]: 40.8% | Activity [7]: 52.6% | Activity [8]: 59.8% | Activity [9]: 4.5% | Activity [10]: 6.5% | Activity [11]: 3.7% | Activity [12]: 1.9% | Activity [13]: 28.6% | Activity [14]: 34.8% | Activity [15]: 25.4% | Activity [16]: 26.4% | viability at 1 µM [17]: 87% | Activity [18]: 10% | Activity [19]: 2% | viability at 5 µM [20]: 46% | Activity [21]: 51% | Activity [22]: 3% | viability at 10 µM [23]: 3% | Activity [24]: 93% | Activity [25]: 4% | viability at 20 µM [26]: 0% | Activity [27]: 94% | Activity [28]: 6% | viability at 30 µM [29]: 0% | Activity [30]: 92% | Activity [31]: 8% | viability at 50 µM [32]: 0% | Activity [33]: 65% | Activity [34]: 35% | viability at 100 µM [35]: 0% | Activity [36]: 27% | Activity [37]: 72% | Activity [38]: Dose-dependent effect

COc1cc(-c2oc3ccccc3c(=O)c2O)cc(OC)c1OC
IC50 [1]: 32.1 µM | IC50 [2]: 27.2 µM | IC50 [3]: 14.7 µM | IC50 [4]: > 50 µM | Activity [5]: 31.2% | Activity [6]: 33.3% | Activity [7]: 34.6% | Activity [8]: 33.8% | Activity [9]: 12.3% | Activity [10]: 11.7% | Activity [11]: 6% | Activity [12]: 6% | Activity [13]: 33% | Activity [14]: 26.6% | Activity [15]: 33.3% | Activity [16]: 31.2% | viability at 1 µM [17]: 90% | Activity [18]: 6% | Activity [19]: 2% | viability at 5 µM [20]: 81% | Activity [21]: 11% | Activity [22]: 2% | viability at 10 µM [23]: 66% | Activity [24]: 39% | Activity [25]: 2% | viability at 20 µM [26]: 47% | Activity [27]: 50% | Activity [28]: 3% | viability at 30 µM [29]: 43% | Activity [30]: 54% | Activity [31]: 2% | viability at 50 µM [32]: 45% | Activity [33]: 61% | Activity [34]: 2% | viability at 100 µM [35]: 24% | Activity [36]: 73% | Activity [37]: 3% | Activity [38]: Dose-dependent effect | Cmax [39]: 18.4 nM

From ChEMBL document CHEMBL4043132, “3-O-Substituted-3',4',5'-trimethoxyflavonols: Synthesis and cell-based evaluation as anti-prostate cancer agents” (Bioorg Med Chem, 2017)
